# Measurements published in paper PMC7383777 (Pediatric Diabetes, 2020).
# Read-outs that look alike come from different tables or passages of the source.
# Assay type: in vivo, human
# Conditions: for Glucose intervention needed, subjects: between 2 and 6 hours postdose
# Procedure, shortened: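 Randomized crossover: single s.c. pen dose of test or comparator insulin (100 U/mL) at two visits 3–22 days apart. Subjects were hospitalised 12 h and fasted to 6 h. AEs were treatment-emergent if onset was ≤7 days postdose. Hypoglycaemia followed ADA/ISPAD definitions, confirmed by meter PG <56 mg/dL and counted up to the next insulin or 16 h. Glucose was given below 56 mg/dL or at investigator discretion.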
# [1] = across the three age groups, 0.2 U/kg s.c. single dose
substance,measurement,setting,value
insulin aspart [IAsp],Safety and tolerability,[1],safe and well tolerated
same,Serious AEs,[1],No serious AEs were observed
same,Severe hypoglycemic episodes,[1],No severe hypoglycemic episodes were reported
same,"Confirmed hypoglycemic episodes (PG below 56 mg/dL), number","adults, N = 15, 0.2 U/kg s.c. single dose",three
same,"Glucose intervention needed, subjects",adults,three
same,"Glucose intervention needed, subjects",all age groups,seven
same,"Glucose intervention needed, subjects",children,three
